According to ChEMBL document CHEMBL2216753, “Novel 1,4-benzoxazine and 1,4-benzodioxine inhibitors of angiogenesis” (Eur J Med Chem, 2012):
Calls of active or inactive are those of the source. No cut-off for these calls is given here.

Columns and labels:
[1] = organism: Gallus gallus; assay: Antiangiogenic activity in chicken embryo chorioallantoic membrane model at 250 nmol/disc after 3 days; format: functional, tissue-based
[2] = tested on: MAEC; assay: Antimigratory activity against mouse MAEC cell migration after 5 hrs by wound closure assay; format: functional, cell-based
Method in brief: (§1)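 Confluent MAEC monolayers wounded with a 1.0-mm wide micropipette tip, then incubated in fresh medium with test compound. Wounds photographed after 5 h and width calculated from digital images. Mean ± SD of 2–4 independent experiments; Student t test, p < 0.05 significant.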

[3] = tested on: MAEC; assay: Antimigratory activity against mouse MAEC cell migration at 30 uM after 5 hrs by wound closure assay; format: functional; method in brief: as §1
[4] = tested on: HMEC-1; assay: Antiangiogenic activity in human HMEC1 cells assessed as inhibition of tube formation after 4 to 6 hrs by matrigel assay; format: functional, cell-based
Method in brief: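 HMEC-1 (60,000 cells) seeded on matrigel (10 mg/mL) after 30 min gelling at 37 °C, in DMEM containing test compound; after 4–6 h cells photographed and tubes scored 0 (none) to 3 (maximal, like untreated control). Mean ± SD of 2–4 independent experiments; Student t test, p < 0.05 significant.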

[5] = Cytotoxicity against human HMEC1 cells at 100 uM after 3 days by coulter counter method; format: cell-based; settings: hmec-1, 72 h
Method in brief: (§2)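 Cells seeded at 10,000 cells per cm2; after 16 h, fresh medium with test compound added. Cells trypsinized and counted with a Coulter counter on day 4 (BAEC, HeLa, MCF-7) or day 7 (HMEC-1). Cytotoxicity (cell death) was judged after 3 days in culture. HMEC-1 grown in EGM-2 with supplements and growth factors.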

[6] = tested on: MCF7; assay: Cytotoxicity against human MCF7 cells at 30 uM after 3 days by coulter counter method; format: cell-based; settings: mcf7, 72 h; method in brief: as §2
[7] = Cytotoxicity against human HMEC1 cells at 30 uM after 3 days by coulter counter method; format: cell-based; settings: hmec-1, 72 h; method in brief: as §2
[8] = tested on: HeLa; assay: Cytotoxicity against human HeLa cells at 100 uM after 3 days by coulter counter method; format: cell-based; settings: 72 h; method in brief: as §2
[9] = Antimigratory activity against mouse MAEC cell migration at 10 uM after 5 hrs by wound closure assay; format: functional; method in brief: as §1
[10] = Cytotoxicity against bovine BAEC cells at 100 uM after 3 days by coulter counter method; format: cell-based, Bos taurus; settings: cattle, 72 h; method in brief: as §2
[11] = tested on: MCF7; assay: Antiproliferative activity against human MCF7 cells after 4 days by coulter counter method; format: functional, cell-based; settings: MCF7, 96 h
[12] = tested on: MCF7; assay: Cytotoxicity against human MCF7 cells at 100 uM after 3 days by coulter counter method; format: cell-based; settings: mcf7, 72 h; method in brief: as §2
[13] = Antiproliferative activity against human HMEC1 cells after 7 days by coulter counter method; format: functional, cell-based; settings: HMEC-1, 168 h
[14] = Cytotoxicity against bovine BAEC cells at 30 uM after 3 days by coulter counter method; format: cell-based, Bos taurus; settings: cattle, 72 h; method in brief: as §2
[15] = tested on: HeLa; assay: Cytotoxicity against human HeLa cells at 30 uM after 3 days by coulter counter method; format: cell-based; settings: 72 h; method in brief: as §2
[16] = tested on: HeLa; assay: Antiproliferative activity against human HeLa cells after 4 days by coulter counter method; format: functional, cell-based; settings: 96 h
[17] = Antiproliferative activity against bovine BAEC cells after 4 days by coulter counter method; format: functional, cell-based; settings: Bos taurus, 96 h

## CN1CC(C)(COc2ccc(C(=N)N)cc2)Oc2ccc(N(CC(=O)O)Cc3cc(F)cc(F)c3)cc21 (configuration not stated)
[1]
  inhibition: inactive

## CCOC(=O)C(=O)N(Cc1cccc(F)c1)c1ccc2c(c1)N(C)CC(C)(COc1ccc(C(=N)N)cc1)O2 (configuration not stated)
[2]
  inhibition: Dose-dependent effect
[1]
  inhibition: Active
[3]
  inhibition: Active
[4]
  inhibition: Dose-dependent effect

## CN1CC(C)(COc2ccc(C(=N)N)cc2)Oc2cc(N(Cc3cccc(F)c3)C(=O)C(=O)O)ccc21 (configuration not stated)
[1]
  inhibition: inactive

## CN1CC(C)(COc2ccc(C(=N)N)cc2)Oc2ccc(N(Cc3cc(F)cc(F)c3)C(=O)C(=O)O)cc21 (configuration not stated)
[1]
  inhibition: inactive

## CCOC(=O)C(=O)N(Cc1ccc(F)cc1)c1ccc2c(c1)N(C)CC(C)(COc1ccc(C(=N)N)cc1)O2 (configuration not stated)
[2]
  inhibition: Dose-dependent effect
[5]
  Activity: Toxic
[6]
  Activity: Non-toxic
[7]
  Activity: Non-toxic
[8]
  Activity: Toxic
[1]
  inhibition: Active
[9]
  inhibition at 10 µM: 50%
[3]
  inhibition: Active
[10]
  Activity: Toxic
[11]
  IC50: 5.5 µM
[12]
  Activity: Toxic
[13]
  IC50: 8.4 µM
[4]
  inhibition: Dose-dependent effect
[14]
  Activity: Non-toxic
[15]
  Activity: Non-toxic
[16]
  IC50: 14 µM
[17]
  IC50: 6.6 µM

## N=C(N)c1ccc(OCC2COc3ccc(N(Cc4ccccc4)C(=O)C(=O)O)cc3O2)cc1 (configuration not stated)
[1]
  inhibition: inactive
[16]
  IC50: > 100 µM
[17]
  IC50: > 100 µM

## CN1CC(C)(CO)Oc2cc(N(Cc3ccccc3)C(=O)C(=O)O)ccc21 (configuration not stated)
[16]
  IC50: > 100 µM
[17]
  IC50: > 100 µM

## CN1CC(C)(COc2ccc(C(=N)N)cc2)Oc2ccc(N(CC(=O)O)Cc3ccc(F)cc3)cc21 (configuration not stated)
[1]
  inhibition: inactive

## CN1CC(C)(COc2ccc(C(=N)N)cc2)Oc2ccc(N(Cc3ccc(F)cc3)C(=O)C(=O)O)cc21 (configuration not stated)
[1]
  inhibition: inactive

## Cc1cc(C)c(/C=C2\C(=O)Nc3ccccc32)[nH]1
[2]
  inhibition: Dose-dependent effect

## CN1CC(C)(COc2ccc(C(=N)N)cc2)Oc2cc(N(Cc3ccc(F)c(F)c3)C(=O)C(=O)O)ccc21 (configuration not stated)
[1]
  inhibition: inactive

## CCOC(=O)CN(Cc1ccc(F)cc1)c1ccc2c(c1)OC(C)(COc1ccc(C#N)cc1)CN2C (configuration not stated)
[5]
  Activity: Toxic
[8]
  Activity: Toxic
[10]
  Activity: Toxic
[11]
  IC50: > 100 µM
[12]
  Activity: Toxic
[13]
  IC50: > 100 µM
[16]
  IC50: > 100 µM
[17]
  IC50: 50 µM

## CCOC(=O)CN(Cc1cc(F)cc(F)c1)c1ccc2c(c1)OC(C)(COc1ccc(C#N)cc1)CN2C (configuration not stated)
[5]
  Activity: Toxic
[8]
  Activity: Toxic
[10]
  Activity: Toxic
[11]
  IC50: 54 µM
[12]
  Activity: Toxic
[13]
  IC50: 49 µM
[16]
  IC50: > 100 µM
[17]
  IC50: 25 µM

## CN1CC(C)(CO)Oc2cc(N(Cc3cc(F)cc(F)c3)C(=O)C(=O)O)ccc21 (configuration not stated)
[16]
  IC50: > 100 µM
[17]
  IC50: > 100 µM

## CCOC(=O)CN(Cc1cccc(F)c1)c1ccc2c(c1)N(C)CC(C)(COc1ccc(C#N)cc1)O2 (configuration not stated)
[2]
  inhibition: Dose-dependent effect
[5]
  Activity: Toxic
[8]
  Activity: Toxic
[10]
  Activity: Toxic
[11]
  IC50: > 100 µM
[12]
  Activity: Toxic
[13]
  IC50: > 100 µM
[16]
  IC50: > 100 µM
[17]
  IC50: > 100 µM

## CCOC(=O)C(=O)N(Cc1cccc(F)c1)c1ccc2c(c1)OC(C)(COc1ccc(C(=N)N)cc1)CN2C (configuration not stated)
[2]
  inhibition: Dose-dependent effect
[5]
  Activity: Toxic
[6]
  Activity: Non-toxic
[7]
  Activity: Non-toxic
[8]
  Activity: Toxic
[1]
  inhibition: Active
[9]
  inhibition at 10 µM: 50%
[3]
  inhibition: Active
[10]
  Activity: Toxic
[11]
  IC50: 3.8 µM
[12]
  Activity: Toxic
[13]
  IC50: 7.9 µM
[4]
  inhibition: Dose-dependent effect
[14]
  Activity: Non-toxic
[15]
  Activity: Non-toxic
[16]
  IC50: 7.7 µM
[17]
  IC50: 6.5 µM

## CCOC(=O)C(=O)N(Cc1ccc(F)c(F)c1)c1ccc2c(c1)OC(C)(COc1ccc(C(=N)N)cc1)CN2C (configuration not stated)
[2]
  inhibition: Dose-dependent effect
[5]
  Activity: Toxic
[6]
  Activity: Non-toxic
[7]
  Activity: Non-toxic
[8]
  Activity: Toxic
[1]
  inhibition: Active
[9]
  inhibition at 10 µM: 50%
[3]
  inhibition: Active
[10]
  Activity: Toxic
[11]
  IC50: 5.8 µM
[12]
  Activity: Toxic
[13]
  IC50: 6.7 µM
[4]
  inhibition: Dose-dependent effect
[14]
  Activity: Non-toxic
[15]
  Activity: Non-toxic
[16]
  IC50: 11 µM
[17]
  IC50: 4.9 µM

## CN1CC(C)(COc2ccc(C(=N)N)cc2)Oc2cc(N(Cc3cc(F)cc(F)c3)C(=O)C(=O)O)ccc21 (configuration not stated)
[1]
  inhibition: inactive

## CN1CC(C)(COc2ccc(C(=N)N)cc2)Oc2cc(N(CC(=O)O)Cc3ccc(F)c(F)c3)ccc21 (configuration not stated)
[1]
  inhibition: inactive

## CCOC(=O)C(=O)N(Cc1cc(F)cc(F)c1)c1ccc2c(c1)N(C)CC(C)(COc1ccc(C(=N)N)cc1)O2 (configuration not stated)
[2]
  inhibition: Dose-dependent effect
[5]
  Activity: Toxic
[6]
  Activity: Non-toxic
[7]
  Activity: Non-toxic
[8]
  Activity: Toxic
[1]
  inhibition: Active
[9]
  inhibition at 10 µM: 50%
[3]
  inhibition: Active
[10]
  Activity: Toxic
[11]
  IC50: 5.2 µM
[12]
  Activity: Toxic
[13]
  IC50: 7.8 µM
[4]
  inhibition: Dose-dependent effect
[14]
  Activity: Non-toxic
[15]
  Activity: Non-toxic
[16]
  IC50: 6.9 µM
[17]
  IC50: 11 µM

## CN1CC(C)(COc2ccc(C(=N)N)cc2)Oc2ccc(N(CC(=O)O)Cc3ccc(F)c(F)c3)cc21 (configuration not stated)
[1]
  inhibition: inactive

## CN1CC(C)(COc2ccc(C(=N)N)cc2)Oc2cc(N(CC(=O)O)Cc3ccc(F)cc3)ccc21 (configuration not stated)
[1]
  inhibition: inactive

## CN1CC(C)(COc2ccc(C(=N)N)cc2)Oc2cc(N(Cc3ccc(F)cc3)C(=O)C(=O)O)ccc21 (configuration not stated)
[1]
  inhibition: inactive

## CN1CC(C)(COc2ccc(C(=N)N)cc2)Oc2ccc(N(Cc3ccc(F)c(F)c3)C(=O)C(=O)O)cc21 (configuration not stated)
[1]
  inhibition: inactive

## CN1CC(C)(COc2ccc(C(=N)N)cc2)Oc2cc(N(CC(=O)O)Cc3cccc(F)c3)ccc21 (configuration not stated)
[1]
  inhibition: inactive

## CN1CC(C)(COc2ccc(C(=N)N)cc2)Oc2ccc(N(Cc3cccc(F)c3)C(=O)C(=O)O)cc21 (configuration not stated)
[1]
  inhibition: inactive

## N=C(N)c1ccc(OCC2COc3cc(N(Cc4ccccc4)C(=O)C(=O)O)ccc3O2)cc1 (configuration not stated)
[1]
  inhibition: inactive
[16]
  IC50: > 100 µM
[17]
  IC50: > 100 µM

## CN1CC(C)(COc2ccc(C(=N)N)cc2)Oc2cc(N(CC(=O)O)Cc3cc(F)cc(F)c3)ccc21 (configuration not stated)
[1]
  inhibition: inactive

## CN1CC(C)(COc2ccc(C(=N)N)cc2)Oc2ccc(N(CC(=O)O)Cc3cccc(F)c3)cc21 (configuration not stated)
[1]
  inhibition: inactive

## CCOC(=O)CN(Cc1cc(F)cc(F)c1)c1ccc2c(c1)N(C)CC(C)(COc1ccc(C#N)cc1)O2 (configuration not stated)
[5]
  Activity: Toxic
[8]
  Activity: Toxic
[10]
  Activity: Toxic
[11]
  IC50: > 100 µM
[12]
  Activity: Toxic
[13]
  IC50: > 100 µM
[16]
  IC50: > 100 µM
[17]
  IC50: > 100 µM
